These results are taken from ChEMBL document CHEMBL2157878, “In vitro cellular uptake and dimerization of signal transducer and activator of transcription-3 (STAT3) identify the photosensitizing and imaging-potential of isomeric photosensitizers derived from chlorophyll-a and bacteriochlorophyll-a” (J Med Chem, 2011).

Calls of active or inactive are those of the source. The rule behind the calls is not given here.

For data set [1], the system named is Mus musculus. Nature of the data set: Drug uptake in BALB/c mouse xenografted with mouse Colon 26 cells at 1 umol/kg, iv after 24 hrs by fluorescence imaging. The format is ADME, organism-based. The conditions noted are these: in vivo. The method, boiled down: (§1)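 BALB/c mice (3/group) with Colon26 tumours (1×10⁶ cells s.c., right axilla, grown to 4–5 mm) were shaved and given 1.0 μmol/kg PS i.v. Whole-body fluorescence imaged under ketamine/xylazine at 24, 48 and 72 h: 540/40 nm illumination, long-pass emission filter, spectral unmixing of autofluorescence. Read-out is mean intensity of a 20 mm tumour ROI (AU), mean ± SD of 3 mice.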

Data set [2] has as its system BCC1. Briefly: Increase in STAT3 cross linking level in human BCC1 cells assessed as dimerization of STAT3 after 9 mins by Western blotting in presence of 665 nm light.
Data set [3] deals with Colon 26. Briefly: Drug uptake in mouse Colon 26 cells at 800 nM after 24 hrs by flow cytometry. The format is ADME, cell-based. Particulars: colon 26, 24 h, 0.8 µM. The method, boiled down: (§2)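 Colon26 cells seeded at 0.33×10⁶ per well and grown overnight, then given 100–800 nM PS in triplicate at 37°C, with no-PS wells for autofluorescence. Harvested by trypsin, spun cold, and run on flow cytometry (Ex 633 nm, Em 730±45 nm, 10,000 events). Value is mean fluorescence of triplicates minus autofluorescence.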
(Flow cytometry measures light scatter and fluorescence of single cells or particles in a stream.)

Data set [4] can be described thus: Photostability of the compound in 17% bovine calf serum assessed as rate of photobleaching at 6.5 uM after 20 to 22 mins in presence of light (75 mW/cm'2). The format is ADME. Particulars: cattle, read-out: Drug degradation. A digest of the protocol:
(§3)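 Equimolar (6.5 μM) photosensitizer solutions in 17% bovine calf serum were irradiated at 75 mW/cm². Absorption spectra were recorded at successive time points, and the normalized long-wavelength absorbance was plotted against time to follow photobleaching.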

In data set [5] the test system is Colon 26. Nature of the data set: Drug uptake in mouse Colon 26 cells at 400 nM after 24 hrs by flow cytometry. The format is ADME, cell-based. The conditions noted are these: colon 26, 24 h, 0.4 µM. A digest of the protocol: as §2
Data set [6] has as its target MAP kinase p38 (Homo sapiens) (UniProt O15264+Q15759+Q16539+P53778). Nature of the data set: Activation of p38 MAPK in human BCC1 cells assessed as dimerization of STAT3 after 9 mins by Western blotting in presence of 665 nm laser light. The format is cell-based. The method, boiled down:
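Subconfluent BCC1 cells, 2 h in serum-free DMEM with 2-fold serially diluted PS, then 665 nm dye-laser light for 9 min at 37°C (3 J/cm²) in serum-free medium. Cells extracted immediately and lysed in RIPA. 20 μg protein run on 6–10% SDS gels and immunoblotted for STAT3, p38/P-p38 and EGFR with ECL detection. Crosslinking given as % monomeric STAT3 converted to dimer form I.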

Data set [7] concerns BCC1 cells (Homo sapiens). Briefly: Ratio of drug uptake in human BCC1 cells in serum free medium to drug uptake in human BCC1 cells in medium containing 10% fetal calf serum by fluorescent microscopy.
Data set [8] deals with Colon 26. Nature of the data set: Photosensitizing activity in mouse Colon 26 assessed as cell viability at 0.0625 uM after 24 hrs followed by illumination with 665 nm laser light and 48 hrs incubation in dark by MTT assay in presence of serum. The format is functional, cell-based. A digest of the protocol:
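Colon26 cells, 3×10³/well in RPMI/10% FCS, were incubated 24 h in the dark with photosensitizer at 0.3 μM or 0.0625 μM. Medium was replaced with drug-free complete medium before illumination at 0–4 J/cm², 3.2 mW/cm², at each compound's peak wavelength (660, 665 or 674 nm). After 48 h in the dark, MTT was added for the last 4 h and absorbance read at 570 nm. Four replicate wells per condition, three independent experiments.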

The test system of data set [9] is BCC1. Nature of the data set: Reduction in EGFR levels in human BCC1 cells after 9 mins by Western blotting in presence of 665 nm laser light. The format is functional, cell-based. A digest of the protocol: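 BCC1 cells were incubated 2 h in serum-free DMEM with 2-fold serially diluted photosensitizer, washed, and illuminated with 665 nm light for 9 min (3 J/cm²). They were extracted immediately in RIPA buffer. Extracts (20 μg protein) were run on 6–10% SDS gels and immunoblotted for STAT3, EGFR, p38 and P-p38 with ECL detection. STAT3 crosslinking was scored as percent conversion of monomer into dimer form I.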
Background: A western blot detects proteins with antibodies after separation by electrophoresis.

For data set [10], the system named is Mus musculus. Nature of the data set: Drug uptake in BALB/c mouse xenografted with mouse Colon 26 cells at 1 umol/kg, iv after 48 hrs by fluorescence imaging. The format is ADME, organism-based. Particulars: in vivo. A digest of the protocol: as §1
Data set [11] relates to BCC1. Nature of the data set: Induction of apoptosis in human BCC1 cells assessed as survival after 24 hrs by trypan blue assay. The format is functional, cell-based. A digest of the protocol: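 BCC1 cells were loaded for 2 h in serum-free DMEM with 2-fold serial dilutions of photosensitizer. After washing, they were illuminated in serum-free medium at 37° with 665 nm dye-laser light for 9 min (3 J/cm²). Cells were then cultured 24 h in DMEM/10% FCS and trypsinized. Trypan blue-excluding cells were counted by hemocytometer and expressed relative to untreated controls.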

Data set [12] is described as follows: Drug uptake in human BCC1 cells at 200 nM incubated for 30 mins measured after 4 to 24 hrs by fluorescent microscopy. The conditions noted are these: bcc1, 0.5 h, 0.2 µM. The format is ADME, cell-based.
In data set [13] the test system is Mus musculus. Nature of the data set: Drug uptake in BALB/c mouse xenografted with mouse Colon 26 cells at 1 umol/kg, iv after 72 hrs by fluorescence imaging. The format is ADME, organism-based. Particulars: in vivo. The method, boiled down: as §1
Data set [14] in a line: Drug uptake in BALB/c mouse tumor xenografted with mouse Colon 26 cells at 1 umol/kg, iv after 24 hrs by fluorescence imaging. The format is ADME, organism-based, Neoplasm. Particulars: in vivo. The method, boiled down:
as §1

Data set [15] in a line: Drug uptake in human BCC1 cells assessed as deposition in mitochondria at 200 nM after 30 mins by phase contrast microscopy. The format is ADME. Particulars: bcc1, 0.5 h, 0.2 µM. The method, boiled down:
(§4)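 BCC1 cells in subconfluent culture, washed and incubated 30 min in serum-free DMEM with 200 nM PS. Washed free of PS and imaged at 640X under phase contrast and HPPH fluorescence (Ex 410/40, Em 675/750 nm). Cell PS also quantified by solubilising cells and reading fluorescence (Ex 415, Em 667 nm).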

The nature of data set [16]: Photostability of the compound in 17% bovine calf serum assessed as decrease in rate of photobleaching at 6.5 uM after 40 mins in presence of light (75 mW/cm'2). The format is ADME. Particulars: cattle. A digest of the protocol: as §3
A short description of data set [17]: Drug uptake in human BCC1 cells assessed as deposition in mitochondria at 200 nM after 30 mins by HPPH fluorescence spectrophotometry. The format is ADME. The conditions noted are these: bcc1, 0.5 h, 0.2 µM. The method, boiled down:
as §4

The subject of data set [18] is Colon 26. Briefly: Antitumor activity against mouse Colon 26 cells xenografted in parenterally dosed BALB/c mouse assessed as tumor cure at 1 umol/kg after 24 hrs followed by illumination with 128 J/cm'2, 14 mW/cm'2 laser light measured after 60 days. The format is functional. The method, boiled down:
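Subcutaneous Colon26 tumours in BALB/c mice (10/group), dosed at 4–5 mm diameter with 1 μmol/kg PS. At 24 h, unanaesthetised restrained mice received laser light to the tumour (665, 660 or 674 nm by compound; 128 J/cm², 14 mW/cm²). Tumours measured daily (V = L·W²/2). Cure means no palpable tumour by day 60–90. Euthanasia at 400 mm³.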

As for `CCc1c(C)c2cc3nc(c4c5[nH]c(cc6nc(cc1[nH]2)C(C)=C6C(C)OCc1cccc(I)c1)c(C)c5C(=O)C4)[C@@H](CCC(=O)O)[C@@H]3C` (stereo partly drawn), the Drug uptake result (in the data set on Mus musculus [1]; with Colon 26 [3]; in the data set with Colon 26 [5]; in the data set on Mus musculus [10]; in data set [12]; in the data set on Mus musculus [13]) was “Active” each time. The Drug uptake entry is listed as “Not Active” in [14], “Active” in data set [15] and “Active” in data set [17]. Moreover, the outcome (with BCC1 [2]; in data set [6]; in the data set with Colon 26 [8]; in the data set on BCC1 [9]) was Active. Also, in data set [4], the degraded at 6.5 µM stood at 50%. Also, the Ratio in data set [7] stood at 4. Besides, the Activity entry with BCC1 [11] is “Dose-dependent effect”. Further, in data set [16], the Stability entry was “Stable”. Also, the outcome with Colon 26 [18] was inactive.
